The values below come from publication PMC7815202 (ChemMedChem, 2020).

Where “and” joins values, the source holds several entries; their conditions need not be identical. Equal entries are not always repeated. Where two headings read alike, the source gives them in different places.

For experiment [1], the target named is T1, bovine spleen ADA (Bos taurus, UniProt P56658).
T1 sequence (P56658 1-363): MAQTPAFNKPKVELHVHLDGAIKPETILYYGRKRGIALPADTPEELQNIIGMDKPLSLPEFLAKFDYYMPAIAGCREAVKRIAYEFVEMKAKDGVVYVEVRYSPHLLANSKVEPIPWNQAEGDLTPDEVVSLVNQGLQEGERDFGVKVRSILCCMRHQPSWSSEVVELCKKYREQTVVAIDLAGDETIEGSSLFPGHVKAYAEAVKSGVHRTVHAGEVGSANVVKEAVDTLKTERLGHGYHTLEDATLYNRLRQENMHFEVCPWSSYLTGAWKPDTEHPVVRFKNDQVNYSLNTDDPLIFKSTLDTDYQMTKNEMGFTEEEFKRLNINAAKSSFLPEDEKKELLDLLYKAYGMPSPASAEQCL
In words: Cuvette fluorescence assay of ADA. The format is biochemical. An outline of the steps: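 Bovine spleen ADA, diluted to 1.15 U mL⁻¹ in 50 mM phosphate buffer pH 7.4 and kept on ice. Test compound (final 1–1000 µM, 0.1 µM for one analogue; DMSO stocks) and tzA (1 mM DMSO stock) were stirred 1 min in buffer in a quartz cuvette at 25.0 °C. ADA was then added. Emission at 410 nm (excitation 322 nm) was read every 10 s for 20 min.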

The target of experiment [2] is T1, bovine spleen ADA. The experiment can be described thus: HTS plate-reader fluorescence assay of ADA. The format is biochemical. Particulars: 200 μM, initial MBP library screen, relative to negative control.
Experiment [3] has as its target ADA. As to conditions: ref Cristalli et al. 1a; cited from earlier work.
For experiment [4], the system named is ADA. Particulars: non-HTS assay format; ref 8e; cited from earlier work.
The mark [5] stands for this setting: converted from IC50 by Cheng-Prusoff, three independent experiments.
Where [6] appears, read: cuvette, 25 °C, three independent experiments.

By Ki is commonly meant the equilibrium dissociation constant of an inhibitor or competing ligand from its target. As usually defined, the IC50 is the concentration at which inhibition is half-maximal. Turning to `Oc1ccccc1-c1ncc[nH]1` [Compound 3, 2-imidazolyl phenol], the inhibition constant (Ki) at bovine spleen ADA [1] (setting [5]) came out at 77 ± 14 µM. At bovine spleen ADA [1] (setting [6]), this compound yielded a concentration for half-maximal inhibition (IC50) of 93 ± 17 µM. For the same compound, the “percent inhibition of ADA” value on bovine spleen ADA [2] is ~ 83% and 83%.
Turning to `Oc1ccccc1-c1ncco1` [Compound 4, 2-oxazolyl phenol], the Ki at bovine spleen ADA [1] (setting [5]) was determined as 215 ± 12 µM. In addition, the half-maximal inhibitory concentration (IC50) against bovine spleen ADA [1] (setting [6]) was found to be 260 ± 14 µM. Also, at bovine spleen ADA [2], the “percent inhibition of ADA” value stood at 61%.
In the case of `C[C@H]1CN=C(c2ccccc2O)O1` [Compound 6, (S)-2-(5-Methyl-4,5-dihydrooxazol-2-yl)phenol], at bovine spleen ADA [1], the IC50 is 194 ± 4 µM and the affinity corresponds to a Ki of 161 ± 3 µM.
At bovine spleen ADA [1], `C[C@@H]1CN=C(c2ccccc2O)O1` [Compound 7, (R)-2-(5-Methyl-4,5-dihydrooxazol-2-yl)phenol] had an IC50 of 188 ± 10 µM and an inhibitory constant (Ki) of 156 ± 8 µM.
Consider “erythro-9-(2-hydroxy-3-nonyl) adenine [EHNA]”, for which the Ki was approximately 0.005 µM on ADA [3] and 0.019 ± 0.004 µM at ADA [4]. The IC50 with ADA [4] was 0.023 ± 0.004 µM.
